Rows were chosen to be rich in hits. Some 3.7% of all compounds tested hit in one or more screens of this group.
KCNK3 inh = human KCNK3 channel inhibition, primary screen; O14649; AID 602410; B-score at 10 µM; 340,000 tested, 0.84% active; CHO-KCNK3 thallium flux, FluxOR fluorescence; hits give low values;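 active = B-score under library mean minus 4 SD, starting fluorescence ratio at most library mean plus 5 SD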;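 note: more negative B-score means stronger inhibition of thallium flux through KCNK3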
KCNK9 inh = inhibitors of human KCNK9 two-pore domain potassium channel | Q9NPC2 | HEK293 KCNK9, FluxOR thallium flux fluorescence; hits give low values | B-score at 10 µM | 310,000 tested, 1.2% active;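 active = ratio B-score over 3 SD below the library mean, with starting fluorescence within 5 SD of its mean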;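 note: negative B-score means less thallium flux so channel inhibition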
Kir21 inh = Kir2.1 (mouse) channel inhibition. HEK293-Kir2.1, FluxOR thallium flux fluorescence; hits give low values. B-score at 10 µM. P35561. 310,000 tested, 0.85% active;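 active = fluorescence ratio B-score at or below minus 3 SD of library scores, with starting-brightness B-score within 2 SD, cut at about -4.2 in these data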;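 note: channel flux triggered by added potassium and thallium sulfate stimulus; B-score of peak minus minimum fluorescence over baseline after thallium stimulus; more negative B-score means stronger Kir2.1 block with less thallium influx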
Target sequence (P35561 whole entry, looked up): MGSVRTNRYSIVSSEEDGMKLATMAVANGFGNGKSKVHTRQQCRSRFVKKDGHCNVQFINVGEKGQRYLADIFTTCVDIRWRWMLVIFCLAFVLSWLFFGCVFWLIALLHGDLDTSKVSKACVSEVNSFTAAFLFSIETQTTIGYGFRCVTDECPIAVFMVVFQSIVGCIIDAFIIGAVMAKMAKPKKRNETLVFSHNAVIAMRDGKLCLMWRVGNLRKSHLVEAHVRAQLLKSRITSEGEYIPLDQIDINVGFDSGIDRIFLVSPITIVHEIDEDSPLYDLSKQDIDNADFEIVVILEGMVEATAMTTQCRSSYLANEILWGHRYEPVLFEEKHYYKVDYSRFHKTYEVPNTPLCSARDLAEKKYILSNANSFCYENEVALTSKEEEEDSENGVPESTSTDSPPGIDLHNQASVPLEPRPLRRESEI
hERG rescue = hERG (human) protection from proarrhythmic block | CHO-hERG, FluxOR thallium flux, dofetilide IC70 present | activation (rescue from dofetilide block), less the hit threshold, % at 10 µM | Q12809 | 310,000 tested, 0.51% active | AID 1511;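 active = activation above the mean of controls blocked by dofetilide plus 5 SD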;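 note: thallium influx through hERG after potassium depolarization seen as dye fluorescence rise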
KCNQ1 inh = blocks the human KCNQ1 potassium channel. CHO-K1 KCNQ1, FluxOR thallium flux fluorescence; hits give high values. B-score at 10 µM. 310,000 tested, 1.3% active. AID 2642;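 active = compounds whose thallium flux B-score, printed positive for inhibition, exceeds three library SD while starting fluorescence stays within three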;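 note: channel opened by potassium depolarization with thallium stimulus after 20 min compound exposure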
KCNQ1 act = human KCNQ1 channel potentiation or activation; AID 2648; B-score at 10 µM; CHO-K1 KCNQ1, thallium flux FluxOR fluorescence; hits give high values; 310,000 tested, 0.35% active;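 active = fluorescence ratio B-score, a plate-corrected score, at least three library SD, with initial intensity B-score within 5 SD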
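assay system = KCNQ1-transfected CHO-K1 cells | medium = assay buffer with matched DMSO | probe or stimulus = depolarizing K+/Tl+ stimulus, K2SO4 and Tl2SO4 each 12.5 mM in 5x stock | dosing = single dose | incubation = dye 90 min, compound 20 min, room temperature | detection = kinetic FluxOR fluorescence, 10 s baseline plus 110 s post-stimulus | evaluation = ratio B score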
Active calls of the source: *; i = inactive; nt = not tested or not shown.

SMILES	KCNK3 inh	KCNK9 inh	Kir21 inh	hERG rescue	KCNQ1 inh	KCNQ1 act
Cc1ccc2[nH]c(=O)c(C(c3nnnn3C3CCCC3)N(Cc3cccnc3)Cc3ccco3)cc2c1 (centres undefined)	i	i	-1.1	-10.2	i	i
COCCCN1C(=O)N(c2ccc(F)cc2)C(=O)C1CC(=O)Nc1ccc(OC)cc1 (centres undefined)	i	i	-0.45	-3.7	i	i
O=C(CCCC(=O)Nc1cccc(Br)c1)N/N=C/c1cc([N+](=O)[O-])ccc1O	i	i	-2.71	-9.0	7*	i
O=S(=O)(N1CCOCC1)n1c(Cc2ccccc2)nc2ccccc21	i	i	-4.32*	-9.8	i	i
CC(=O)c1sc(NC(=O)c2cnc(Cl)c(Cl)c2)nc1C	i	i	0.05	-2.5	9*	i
CCOC(=O)c1c(C)oc2cc(Br)c(OC)cc12	i	i	1.46	9.4*	i	i
CC(C)(C)OC(=O)NCCCCCNC(=O)c1[nH]cnc1C(=O)N[C@@H](Cc1ccccc1)C(=O)OCc1ccccc1	i	i	1.77	-10.8	9*	i
FC(F)(F)C(F)(F)c1nnc2ccc(-n3ccnc3)nn12	i	i	0.1	-14.9	i	i
O=C1N=C(N2CCC(Cc3ccccc3)CC2)S/C1=C/c1cn[nH]c1-c1ccccc1	i	i	2.07	-8.1	9*	i
CCN(CC)CCN1C(=O)c2ccccc2NC1c1ccccc1F (centres undefined)	i	i	0.88	5.1*	i	i
CCCSC1=C(C#N)C2(CCCCC2)C(C#N)=C(N)N1	i	i	-1.53	-30.1	8*	i
CC(C)Cc1cc(CNC(=O)C2CCC(=O)N(CCc3cccc(F)c3)C2)on1 (centres undefined)	i	i	-0.55	-4.9	i	i
O=C(NC1CCCC1)c1ccc(Br)o1	i	i	-0.51	4.6*	i	i
CCOC(=O)C(=NCC1CCCO1)NNc1ccccc1Cl (centres undefined)	i	i	-1.58	-3.7	i	i
COc1ccc(NC(=O)Nc2cc(C)ccc2F)cc1	i	i	-0.72	5.1*	i	i
COc1ccccc1C(=O)Nc1cc(Cl)ccc1O	i	i	0.24	-5.5	i	i
Cc1cccc(Oc2ccc(NC(=O)c3ccccc3C(=O)O)cc2)c1C	i	i	-0.48	5.6*	i	i
CC(C)(C)OC(=O)N[C@H](C(=O)OC(C)(C)C)c1ccc2c(c1)OCO2	i	nt	nt	nt	nt	nt
O=C(Nc1nc(-c2ccccc2)cs1)NC1CCCCC1	i	i	0.1	-11.2	i	i
COc1ccc(/C=C2\SC(N3CCCCC3)=NC2=O)cc1OC	i	i	-0.31	-3.8	i	i
CC(C)C(NC(=O)c1ccc(F)cc1)C(=O)N1CCN(C(=O)c2ccco2)CC1 (centres undefined)	i	nt	nt	nt	nt	nt
Cc1cc(=S)nc(-c2ccccn2)[nH]1	i	i	1.2	1.8	i	i
CC1COc2ccccc2N1S(=O)(=O)c1ccc(Cl)cc1 (centres undefined)	i	i	-4.41*	-16.8	i	i
COc1ccc(N2CCN(CCNS(=O)(=O)c3ccc(C)cc3)CC2)cc1	i	i	2.44	-3.9	i	i
O=C(c1cc(COc2cccc(C(F)(F)F)c2)on1)N1C[C@H]2CC[C@H]1C2	i	i	0.03	-9.6	i	i
SMILES	KCNK3 inh	KCNK9 inh	Kir21 inh	hERG rescue	KCNQ1 inh	KCNQ1 act
COc1ccccc1OCC(O)Cn1c(=N)n(Cc2ccccc2)c2ccccc21 (centres undefined)	i	i	-4.6*	-17.9	i	i
Cc1ccc(S(=O)(=O)N(Cc2n[nH]c(=S)n2-c2ccccc2)c2cccc(Cl)c2)cc1	i	i	0.01	-19.3	6*	i
CCCNC(=O)c1onc(CSc2ccc(F)c(F)c2)c1C(=O)NCCC	nt	i	0.39	-6.6	i	i
CC(=O)Nc1cccc(OCCCNC(=O)c2ccc(C(C)(C)C)cc2)c1	i	i	0.13	-4.7	i	i
CC(NC(=O)c1cccc(Cn2cc([N+](=O)[O-])cn2)c1)c1ccc(C(C)(C)C)cc1 (centres undefined)	i	-7.57*	0.96	-3.7	i	i
COc1ccc(NC(=O)C(c2ccccc2)N(C)C(=O)c2ccc(=O)[nH]c2)cc1 (centres undefined)	i	i	-0.56	-4.8	i	i
CN(C)CCN1C(=O)C2C(C(=O)Nc3cc(Cl)cc(Cl)c3)C3C=CC2(O3)C1C(=O)NC1CCCCC1 (centres undefined)	i	i	-1.75	-11.9	i	i
Cc1ccc(-c2ccc(/C=N/NC(=O)c3ccccc3O)o2)cc1	nt	i	1.27	-8.4	i	8*
O=C(NC(=S)Nc1cnc2ccccc2c1)c1ccccc1	i	i	-0.74	-7.7	i	i
Cc1ccc(S(=O)(=O)N(C)C)cc1NC(=S)NC(C)CCCC(C)C (centres undefined)	i	i	0.34	6.6*	i	i
N/C(=N\OC(=O)c1ccccc1Br)c1cccc([N+](=O)[O-])c1	i	-7.13*	2.38	-6.8	i	i
O=C(O)Cc1cn(Cc2cccc(Cl)c2)c2ccccc12	i	i	-0.29	-8.5	i	i
O=C(CSCc1ccccc1)N1CCN(c2ccccc2)CC1	i	i	-0.88	-6.3	i	i
Nn1c(COc2cccc(Br)c2)nnc1SCC(=O)NCC1CCCO1 (centres undefined)	i	nt	nt	nt	nt	nt
COc1ccc([N+](=O)[O-])c(S(=O)(=O)c2ccccc2)n1	i	i	-3.74	-8.0	i	i
Cc1ccc(Nc2cc(C)nc(NCc3ccccc3)n2)cc1	i	i	-5.48*	-30.6	i	i
Cc1ccc(C)c(NC(=S)NNC(=O)c2csc3c2CCCC3)c1	i	i	1.32	-4.8	i	11*
CC(CC(=O)Nc1ccc(Cl)c([N+](=O)[O-])c1)c1ccccc1 (centres undefined)	i	i	-1.57	-16.1	10*	i
COc1ccc(-c2nn(-c3ccccc3)cc2/C=N/NC(=O)c2ccc(Br)o2)cc1	-9.64*	-6.73*	0.07	-14.3	11*	i
COc1cccc(/C=C(/C(=O)OCC(=O)NCC2CCCO2)c2ccccc2)c1 (centres undefined)	i	i	-0.72	-13.1	i	i
O=C(Nc1cccc(N2C(=O)C=CC2=O)c1)c1cccs1	i	i	-5.94*	-25.8	i	i
O=C(NC1CCCCCC1)c1ccc(Br)o1	i	i	-0.17	-0.7	i	i

Bioassay records from PubChem.
